Experimental data published in ChEMBL document CHEMBL3758117, “Discovery of indeno[1,2-b]quinoxaline derivatives as potential anticancer agents” (Eur J Med Chem, 2016).
The source made the active and inactive calls. The rule behind the calls is not given here.

Tests used:
Huh-7 = assay: Selectivity index, ratio of IC50 for human MRC5 cells to IC50 for human HuH7 cells; assay type: functional
[1] = Selectivity index, ratio of IC50 for human MRC5 cells to IC50 for human H1299 cells; assay type: functional
MRC5 [2] = assay: Antiproliferative activity against human MRC5 cells after 72 hrs by XTT assay; assay type: cell-based; settings: MRC5, 72 h
Summary of the method: (§1)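 Cells kept as monolayers in DMEM with 10% FBS, penicillin, streptomycin and amphotericin at 37°C, 5% CO2. Seeded at 5 x 10³ cells/well and exposed to compound for 72 h in medium with 10% FBS. XTT plus electron-coupling reagent added, 4 h at 37°C, absorbance read at 492 nm. Percent of control growth uses mean absorbance (n = 3). The 50% value is taken from the linear portion of the curve.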

[3] = target: T1, DNA topoisomerase 1 (Homo sapiens) (UniProt P11387); assay: Inhibition of human DNA topoisomerase 1-mediated relaxation of supercoiled pBR322 DNA at 100 uM after 30 mins by ethidium bromide staining based agarose gel electrophoresis
T1 sequence (whole entry): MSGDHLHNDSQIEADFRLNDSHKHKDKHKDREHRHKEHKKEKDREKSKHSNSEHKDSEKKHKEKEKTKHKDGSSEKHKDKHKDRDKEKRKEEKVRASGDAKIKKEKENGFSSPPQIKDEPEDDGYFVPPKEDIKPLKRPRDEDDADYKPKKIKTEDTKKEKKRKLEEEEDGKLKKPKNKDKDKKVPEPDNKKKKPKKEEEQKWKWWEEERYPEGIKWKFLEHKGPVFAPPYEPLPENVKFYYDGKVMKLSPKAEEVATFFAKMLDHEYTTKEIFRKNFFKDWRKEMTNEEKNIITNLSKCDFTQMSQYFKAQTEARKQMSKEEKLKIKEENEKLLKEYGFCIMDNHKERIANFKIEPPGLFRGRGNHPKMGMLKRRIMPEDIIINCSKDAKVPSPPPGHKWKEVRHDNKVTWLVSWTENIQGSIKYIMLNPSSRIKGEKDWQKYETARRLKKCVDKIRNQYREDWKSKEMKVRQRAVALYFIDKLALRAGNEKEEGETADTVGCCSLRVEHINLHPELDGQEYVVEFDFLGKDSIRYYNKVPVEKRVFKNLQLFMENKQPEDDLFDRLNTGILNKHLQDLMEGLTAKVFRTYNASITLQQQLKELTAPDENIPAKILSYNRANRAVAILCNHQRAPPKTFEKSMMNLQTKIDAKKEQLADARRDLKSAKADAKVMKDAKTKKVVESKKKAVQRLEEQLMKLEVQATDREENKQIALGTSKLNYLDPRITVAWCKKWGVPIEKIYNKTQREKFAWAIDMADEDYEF
Summary of the method: (§2)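 Human topo I or topo II (2 units) was reacted with 0.2 μg supercoiled pBR322 in 20 μl Tris-HCl pH 7.5 containing KCl, DTT, EDTA, MgCl2 and BSA, with DMSO held at 0.5%, for 30 min at 37°C. The reaction was stopped with SDS. Samples were run on 1% agarose in Tris-acetate/EDTA at 1.5 V/cm for 2-3 h and stained with ethidium bromide. Relaxation was quantified by densitometry of the supercoiled band area.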

Escherichia coli = assay: Binding affinity to Escherichia coli negative supercoiled pBR322 DNA at 10 uM after 12 hrs by ethidium bromide staining based agarose gel electrophoresis
Summary of the method: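 Negatively supercoiled pBR322 (400 ng) in TE buffer pH 8.0 was incubated with compound at 10 μM for 12 h at room temperature. Loading buffer with sarkosyl was added. Samples were run on 1% agarose at 6 V/cm for 2.5 h in TAE pH 8.5, stained with ethidium bromide and photographed under UV.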

[4] = Antiproliferative activity against human H1299 cells after 72 hrs by XTT assay; assay type: functional, cell-based; settings: NCI-H1299, 72 h; summary of the method: as §1
[5] = Antiproliferative activity against human HuH7 cells after 72 hrs by XTT assay; assay type: functional, cell-based; settings: Huh-7, 72 h; summary of the method: as §1
MRC5 [6] = assay: Selectivity index, ratio of IC50 for human MRC5 cells to IC50 for human MDA-MB-231 cells; assay type: functional
[7] = target: DNA topoisomerase 2-alpha (Homo sapiens) (UniProt P11388); assay: Inhibition of human DNA topoisomerase 2-mediated relaxation of supercoiled pBR322 DNA at 100 uM after 30 mins by ethidium bromide staining based agarose gel electrophoresis; summary of the method: as §2
[8] = target: T1, DNA topoisomerase 1 (Homo sapiens); assay: Inhibition of human DNA topoisomerase 1-mediated relaxation of supercoiled pBR322 DNA at 10 uM after 30 mins by ethidium bromide staining based agarose gel electrophoresis; summary of the method: as §2
MRC5 [9] = assay: Selectivity index, ratio of IC50 for human MRC5 cells to IC50 for human PC3 cells; assay type: functional
[10] = Antiproliferative activity against human PC3 cells after 72 hrs by XTT assay; assay type: functional, cell-based; settings: PC-3, 72 h; summary of the method: as §1
MDA-MB-231 = assay: Antiproliferative activity against human MDA-MB-231 cells after 72 hrs by XTT assay; assay type: functional, cell-based; settings: MDA-MB-231, 72 h; summary of the method: as §1
[11] = target: DNA topoisomerase 2-alpha (Homo sapiens) (UniProt P11388); assay: Inhibition of human DNA topoisomerase 2-mediated relaxation of supercoiled pBR322 DNA at 10 uM after 30 mins by ethidium bromide staining based agarose gel electrophoresis; summary of the method: as §2

Sequence of DNA topoisomerase 2-alpha (Homo sapiens) (P11388 whole entry): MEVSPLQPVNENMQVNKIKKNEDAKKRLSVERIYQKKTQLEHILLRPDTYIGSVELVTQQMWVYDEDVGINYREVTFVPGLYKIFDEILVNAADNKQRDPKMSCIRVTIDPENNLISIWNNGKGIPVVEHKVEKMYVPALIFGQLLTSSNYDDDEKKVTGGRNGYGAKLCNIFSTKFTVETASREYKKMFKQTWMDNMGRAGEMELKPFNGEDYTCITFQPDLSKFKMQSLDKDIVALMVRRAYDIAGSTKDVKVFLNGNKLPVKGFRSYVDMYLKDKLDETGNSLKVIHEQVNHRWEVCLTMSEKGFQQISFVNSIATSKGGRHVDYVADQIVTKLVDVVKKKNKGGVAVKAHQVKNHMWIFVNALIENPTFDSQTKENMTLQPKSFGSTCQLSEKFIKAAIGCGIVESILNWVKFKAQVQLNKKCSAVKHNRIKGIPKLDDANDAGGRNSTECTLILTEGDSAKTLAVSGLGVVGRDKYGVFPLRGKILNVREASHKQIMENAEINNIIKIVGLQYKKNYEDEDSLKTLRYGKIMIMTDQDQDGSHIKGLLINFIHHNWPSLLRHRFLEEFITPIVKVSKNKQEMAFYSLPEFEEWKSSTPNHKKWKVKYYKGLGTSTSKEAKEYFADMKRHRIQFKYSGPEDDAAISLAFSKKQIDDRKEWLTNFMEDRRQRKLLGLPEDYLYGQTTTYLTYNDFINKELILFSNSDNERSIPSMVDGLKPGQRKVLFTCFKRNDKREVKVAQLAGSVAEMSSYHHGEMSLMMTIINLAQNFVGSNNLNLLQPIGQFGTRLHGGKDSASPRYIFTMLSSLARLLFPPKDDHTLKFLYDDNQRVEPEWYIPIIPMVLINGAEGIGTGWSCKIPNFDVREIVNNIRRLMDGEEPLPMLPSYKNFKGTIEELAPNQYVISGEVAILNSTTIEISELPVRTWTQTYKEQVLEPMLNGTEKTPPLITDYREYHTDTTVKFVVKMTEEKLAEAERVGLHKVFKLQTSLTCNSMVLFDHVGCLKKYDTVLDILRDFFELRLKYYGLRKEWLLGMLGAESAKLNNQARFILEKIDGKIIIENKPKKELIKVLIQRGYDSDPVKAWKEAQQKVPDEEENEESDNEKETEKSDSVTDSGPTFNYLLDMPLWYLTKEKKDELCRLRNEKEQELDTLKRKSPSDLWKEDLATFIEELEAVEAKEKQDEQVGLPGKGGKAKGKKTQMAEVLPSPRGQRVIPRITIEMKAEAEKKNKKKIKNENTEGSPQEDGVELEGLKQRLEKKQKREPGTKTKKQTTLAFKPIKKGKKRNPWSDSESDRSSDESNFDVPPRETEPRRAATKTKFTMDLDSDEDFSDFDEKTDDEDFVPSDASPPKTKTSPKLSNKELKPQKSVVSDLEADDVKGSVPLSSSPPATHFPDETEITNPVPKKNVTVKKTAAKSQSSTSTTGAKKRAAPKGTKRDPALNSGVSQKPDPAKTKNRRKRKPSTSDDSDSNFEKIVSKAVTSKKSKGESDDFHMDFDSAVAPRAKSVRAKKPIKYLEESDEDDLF

Row | Compound | Ratio IC50 (Huh-7) | Ratio IC50 [1] | IC50 (MRC5 [2]) [µM] | topoisomerase 1 inhibition (active/inactive) [3] | Activity (Escherichia coli) | IC50 [4] [µM] | IC50 [5] [µM] | Ratio IC50 (MRC5 [6]) | inhibition call (active/not active) [7] | inhibition [8] | Ratio IC50 (MRC5 [9]) | IC50 [10] [µM] | IC50 (MDA-MB-231) [nM] | topoisomerase 2 inhibition (active/not active) [11] | inhibition [7]
1 | CN(C)CCCO/N=C1\c2ccccc2-c2nc3c(CN4CCC(N5CCCCC5)CC4)cccc3nc21.Cl | 4.26 | 0.68 | 3.49 | Active | inactive | 5.14 | 0.82 | 3.53 | Active | Active | 0.57 | 6.12 | 990 | inactive | 
2 | CN(C)CCNC(=O)c1cccc2nc3c(nc12)-c1ccccc1C3=O | 1.18 | 1.03 | 8.98 | Active | inactive | 8.75 | 7.64 | 1.23 | Active | Active | 0.82 | 11 | 7290 | inactive | 
3 | CN(C)CCCO/N=C1\c2ccccc2-c2nc3c(CN4CCOCC4)cccc3nc21.Cl | 10.84 | 10.6 | 73.5 | Active | inactive | 6.93 | 6.78 | 7.37 |  | inactive | 7.41 | 9.92 | 9970 | inactive | Active
4 | CN(C)CCCNC(=O)c1cccc2nc3c(nc12)-c1ccccc1C3=O | 1.18 | 1.16 | 9.07 | Active | inactive | 7.82 | 7.7 | 1.29 | Active | inactive | 0.89 | 10.2 | 7040 | inactive | 
5 | CN(C)CCCO/N=C1\c2ccccc2-c2nc3c(CN4CCCC4)cccc3nc21.Cl | 2.81 | 0.98 | 0.9 | Active | Active | 0.92 | 0.32 | 1.32 | Active | Active | 1.15 | 0.78 | 680 | inactive | 
6 | CN(C)CCCO/N=C1\c2ccccc2-c2nc3ccccc3nc21.Cl | 3.69 | 2.76 | 19.9 | Active | inactive | 7.19 | 5.38 | 2.83 | Active | Active | 2.3 | 8.63 | 7010 | inactive | 
7 | CN(C)CCCO/N=C1\c2ccccc2-c2nc3c(C(=O)NCCN4CCOCC4)cccc3nc21.Cl | 1.94 | 1.19 | 11.5 | Active | Active | 9.69 | 5.94 | 11.63 | Active | Active | 1.18 | 9.78 | 990 | inactive | 
8 | CN(C)CCCO/N=C/c1cccc2nc3c(nc12)-c1ccccc1/C3=N\OCCCN(C)C.Cl | 0.91 | 1.29 | 6.56 | Active | inactive | 5.1 | 7.19 | 0.93 | Active | Active | 1.05 | 6.27 | 7030 | Active | 
9 | CN(C)CCCO/N=C1\c2ccccc2-c2nc3c(C(=O)NCCN(C)C)cccc3nc21.Cl | 10.84 | 1.31 | 9 | Active | Active | 6.88 | 0.83 | 13.43 | Active | Active | 10.11 | 0.89 | 670 | Active | 
10 | CN(C)CCCO/N=C1\c2ccccc2-c2nc3c(CN4CCCCC4)cccc3nc21.Cl | 1.41 | 1.07 | 0.89 | Active | Active | 0.83 | 0.63 | 1.35 | Active | Active | 0.98 | 0.91 | 660 | inactive | 
11 | CN(C)CCCO/N=C1\c2ccccc2-c2nc3c(C(=O)NCCN4CCCC4)cccc3nc21.Cl | 9.62 | 1.39 | 7.89 | Active | Active | 5.69 | 0.82 | 17.53 | Active | Active | 11.6 | 0.68 | 450 | Active | 
